Test results taken from PMC5974556 (ChemistryOpen, 2018).
Values after ≈ are worked out from the molar mass of the structure shown. Marks after values point to notes of the source that are not given here.

How the values were obtained:
Caco‐2 cells [1] = assay: Mitochondria activity; type: cell-based; settings: Homo sapiens, Caco-2, 72 h, read-out: Caco‐2 IC50 MTT
In short: (§1)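 Cells kept in DMEM+glutamax with 1% NEAA, 1% P/S and 10% FBS at 37 °C, 10% CO2. Seeded 2×10^4 per well for 24 h, then exposed 72 h to test compound at various concentrations in serum-free medium, in triplicate. MTT (5 mg/mL in PBS) added for 2 h, formazan dissolved in DMSO, read at 570 nm. IC50 from % survival; doxorubicin control; MTT and SRB data pooled, mean ± SD, n≥6.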

EA.hy926 cells [2] = assay: Mitochondria activity; type: cell-based; settings: Homo sapiens, EA.hy 926, 72 h, read-out: EA.hy926 IC50 MTT
In short: as §1

[3] = Ferric reducing antioxidant power; settings: chemical antioxidant capacity, n=3
In short: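 FRAP reagent made from acetate buffer, TPTZ in ethanol and FeCl3·6H2O in dilute HCl, mixed 10:1:1, with TPTZ and iron solutions fresh daily. Sample mixed with reagent 1:9, absorbance read at 593 nm after 4 min. Values expressed as Trolox equivalents by linear regression on a Trolox standard curve; α-tocopherol positive control.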

Caco‐2 cells [4] = assay: Intracellular ROS; type: cell-based, human; settings: protein content normalization, mean±SD, n≥3
In short: (§2)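 Cells grown in DMEM+glutamax with 1% NEAA, 1% P/S and 10% FBS at 37 °C, 10% CO2. Seeded at 2×10^4 cells/well for 24 h, then confluent cells were exposed to test compound at 1 or 10 µM in serum-free medium, with NAC as control. Cells were washed, loaded with DCFH-DA for 30 min, then kept 1 h in phenol red-free DMEM. Fluorescence read at ex 485/em 535 nm, normalised to same-well SRB protein (490 nm) and given as % of untreated cells. Mean ± SD, n≥3; two-tailed t-test with unequal variances.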

EA.hy926 cells [5] = assay: Protein content; type: cell-based; settings: Homo sapiens, EA.hy 926, 72 h, read-out: EA.hy926 IC50 SRB
In short: (§3)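 Seeded 2×10^4 cells per well for 24 h, then treated with or without test compound for three days, in triplicate. Fixed with 50% TCA for 1 h at 4 °C, washed and dried. Stained 30 min at 4 °C with 0.4% sulforhodamine B in 1% acetic acid, rinsed with 1% acetic acid. Dye redissolved in Tris buffer, absorbance read at 490 nm. Doxorubicin control; MTT and SRB data pooled, mean ± SD, n≥6.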

HT‐29 cells [6] = assay: Protein content; type: cell-based; settings: Homo sapiens, HT-29, 72 h, read-out: HT‐29 IC50 SRB
In short: as §3

HT‐29 cells [7] = assay: Mitochondria activity; type: cell-based; settings: Homo sapiens, HT-29, 72 h, read-out: HT‐29 IC50 MTT
In short: as §1

[8] = Water solubility, shake flask method in 0.1 M phosphate buffer pH 6.8; type: physicochemical; settings: 37 °C, pH 6.8, aqueous buffer, thermodynamic from solid
In short: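 Excess solid added to 1 mL sodium phosphate buffer, pH 6.8. Two conditions: 90 min sonication at 37 °C, or 30 min sonication at 37 °C, 23 h shaking at 300 rpm, then 30 min sonication. Centrifuged 14000 rpm for 5 min, filtered (0.2 µm) at 37 °C and diluted in DMSO. Quantified by LC at maximum absorbance against standard curves; independent triplicates.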

Caco‐2 cells [9] = assay: Protein content; type: cell-based; settings: Homo sapiens, Caco-2, 72 h, read-out: Caco‐2 IC50 SRB
In short: as §3

EA.hy926 cells [10] = assay: Intracellular ROS; type: cell-based; settings: Homo sapiens; for activity at 1 µM: EA.hy 926, read-out: Intracellular ROS, percentage compared to the untreated control cells (ROS/SRB), EA.hy926, 1 μM; for activity at 10 µM: EA.hy 926, read-out: Intracellular ROS, percentage compared to the untreated control cells (ROS/SRB), EA.hy926, 10 μM
In short: as §2

HepG2 cells [11] = assay: Mitochondria activity; type: cell-based; settings: Homo sapiens, HepG2, 72 h, read-out: HepG2 IC50 MTT
In short: as §1

HepG2 cells [12] = assay: Protein content; type: cell-based; settings: Homo sapiens, HepG2, 72 h, read-out: HepG2 IC50 SRB
In short: as §3

HT‐29 cells [13] = assay: Intracellular ROS; type: cell-based; settings: Homo sapiens; for activity at 1 µM: HT-29, read-out: Intracellular ROS, percentage compared to the untreated control cells (ROS/SRB), HT‐29, 1 μM; for activity at 10 µM: HT-29, read-out: Intracellular ROS, percentage compared to the untreated control cells (ROS/SRB), HT‐29, 10 μM
In short: as §2

HepG2 cells [14] = assay: Intracellular ROS; type: cell-based; settings: Homo sapiens; for activity at 1 µM: HepG2, read-out: Intracellular ROS, percentage compared to the untreated control cells (ROS/SRB), HepG2, 1 μM; for activity at 10 µM: HepG2, read-out: Intracellular ROS, percentage compared to the untreated control cells (ROS/SRB), HepG2, 10 μM
In short: as §2

Row | SMILES | IC50 (Caco‐2 cells [1]) | IC50 (EA.hy926 cells [2]) | FRAP [3] | Intracellular ROS, percentage compared to the untreated control cells (ROS/SRB), Caco‐2, 1 μM (Caco‐2 cells [4]) | Intracellular ROS, percentage compared to the untreated control cells (ROS/SRB), Caco‐2, 10 μM (Caco‐2 cells [4]) | IC50 (EA.hy926 cells [5]) | IC50 (HT‐29 cells [6]) | IC50 (HT‐29 cells [7]) | solubility at 90 min [8] | solubility at 24 h [8] | IC50 (Caco‐2 cells [9]) | activity at 1 µM (EA.hy926 cells [10]) | activity at 10 µM (EA.hy926 cells [10]) | IC50 (HepG2 cells [11]) | IC50 (HepG2 cells [12]) | activity at 1 µM (HT‐29 cells [13]) | activity at 10 µM (HT‐29 cells [13]) | activity at 1 µM (HepG2 cells [14]) | activity at 10 µM (HepG2 cells [14])
1 | CC(C)CNC(=C\C(=O)/C=C/c1cccnc1)/C=C/c1cccnc1 [5 a, (1E,4Z,6E)‐5‐Isobutylamino‐1,7‐di(pyridin‐3‐yl)hepta‐1,4,6‐trien‐3‐one] | 45.3 ± 10.5 µM | 33 ± 9.5 µM | 0.03 Trolox equiv per μM | 109.8±7.4% | 114.7±3.1^[b] % | 35.9 ± 7.2 µM | 30.9 ± 10.9 µM | 37.6 ± 1.8 µM | 168 ± 6 µM (≈ 56.2 µg/mL) | 303 ± 16 µM (≈ 101 µg/mL) | 31.6 ± 9 µM | 88.7 ± 9.3% | 93.4 ± 14.6% | 26.2 ± 0.3 µM | 20.8 ± 1.5 µM | 103 ± 11.1% | 84.1 ± 2.5% | 90.7 ± 13.7% | 94 ± 4.6%
2 | O=C(/C=C(/C=C/c1cccnc1)NCCCO)/C=C/c1cccnc1 [5 f, (1E,4Z,6E)‐5‐(3‐Hydroxypropylamino)‐1,7‐di(pyridin‐3‐yl)hepta‐1,4,6‐trien‐3‐one] | > 75 µM | > 75 µM | 0.04 Trolox equiv per μM | 102.5±2.3% | 115.4±8.5% | > 75 µM | > 75 µM | > 75 µM | 1470 ± 24 µM (≈ 494 µg/mL) | 4270 ± 332 µM (≈ 1430 µg/mL) | > 75 µM | 88.7 ± 1.6% | 102 ± 1.6% | > 75 µM | > 75 µM | 95.4 ± 1.7% | 96 ± 12.7% | 84.8 ± 2.5% | 74.4 ± 3.2%
3 | COCCCN1C(/C=C/c2cccnc2)=CC(=O)CC1c1cccnc1 (stereo not drawn) [6 d, (E)‐1‐(3‐Methoxypropyl)‐2‐(pyridin‐3‐yl)‐6‐[2‐(pyridin‐3‐yl)vinyl]‐2,3‐dihydropyridin‐4(1H)‐one] | > 75 µM | > 75 µM | 0.00 Trolox equiv per μM | 90.8±6.3% | 89.9±3.4% | > 75 µM | > 75 µM | > 75 µM | 1280 ± 61.2 µM (≈ 448 µg/mL) | 2980 ± 166 µM (≈ 1040 µg/mL) | > 75 µM | 95.2 ± 5% | 98.3 ± 5.3% | > 75 µM | > 75 µM | 83.4 ± 5.6% | 88.4 ± 4.1% | 85.6 ± 8.9% | 95.7 ± 10%
4 | COCCCNC(=C\C(=O)/C=C/c1cccnc1)/C=C/c1cccnc1 [5 d, (1E,4Z,6E)‐5‐(3‐Methoxypropylamino)‐1,7‐di(pyridin‐3‐yl)hepta‐1,4,6‐trien‐3‐one] | 28.5 ± 3.5 µM | 70.6 ± 2.5 µM | 0.01 Trolox equiv per μM | 101.5±9.2% | 110.6±5.3^[b] % | 72.7 ± 3.7 µM | 51.5 ± 6.1 µM | 59.6 ± 7.7 µM | 897.4 ± 1.1 µM (≈ 314 µg/mL) | 2310 ± 90 µM (≈ 808 µg/mL) | 36 ± 0.1 µM | 102 ± 5.8% | 98.3 ± 2% | > 75 µM | > 75 µM | 102 ± 19.4% | 95.1 ± 14% | 92.3 ± 4.6% | 89.4 ± 3.1%
5 | COc1cc(/C=C/C(=O)CC(=O)/C=C/c2ccc(O)c(OC)c2)ccc1O [curcumin, reference compound] | 28 ± 6.4 µM | 20 ± 5.9 µM | 1.11 Trolox equiv per μM | 96.7±5.8% | 95.8±2.5% | 34.7 ± 10.5 µM | 20.3 ± 1.1 µM | 23.4 ± 5.1 µM | 2.9 ± 0.3 µM (≈ 1.07 µg/mL) | 2.6 µM (≈ 0.958 µg/mL) | 33.1 ± 4.5 µM | 99.9 ± 6.4% | 104 ± 7.6% | 20.3 ± 4.1 µM | 21.3 ± 4 µM | 92.8 ± 5.8% | 90.2 ± 6.1% | 95.9 ± 13.8% | 84.2 ± 8.1%
6 | O=C(/C=C(/C=C/c1cccnc1)NC1CCCCC1)/C=C/c1cccnc1 [5 b, (1E,4Z,6E)‐5‐Cyclohexylamino‐1,7‐di(pyridin‐3‐yl)hepta‐1,4,6‐trien‐3‐one] | 65.6 ± 2.1 µM | 40.2 ± 1.4 µM | 0.00 Trolox equiv per μM | 101.3±0.9% | 117.7±5.6^[b] % | 53 ± 1.9 µM | 19.4 ± 0.9 µM | 36.4 ± 7.9 µM | 11.3 ± 0.6 µM (≈ 4.06 µg/mL) | 12.2 ± 0.6 µM (≈ 4.39 µg/mL) | 60.8 ± 6 µM | 89.1 ± 4.2% | 114 ± 9.5% | > 75 µM | > 75 µM | 93.7 ± 13.2% | 90.6 ± 2.8% | 92.3 ± 7.8% | 98.8 ± 4.6%
